Data as given in ChEMBL document CHEMBL2321840, “Synthesis and structure-activity relationships of indazole arylsulfonamides as allosteric CC-chemokine receptor 4 (CCR4) antagonists” (J Med Chem, 2013).
Converted amounts (≈) assume the structure as drawn.

Experiments:
[1] = test system: Rattus norvegicus; experiment: Toxicity in rat administered for 7 days; assay type: organism-based; settings: in vivo, 168 h
[2] = Plasma protein binding in Beagle dog by equilibrium dialysis technique; assay type: ADME, cell-free, Canis lupus familiaris; settings: read-out: PPB
Method in brief: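 Rapid equilibrium dialysis in CD rat, beagle dog or human plasma, with compound at a nominal 1 μg/mL; n = 3.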

[3] = test system: HepG2; experiment: Cytotoxicity in human HepG2 cells assessed as effect on mitochondria; assay type: cell-based
[4] = test system: HepG2; experiment: Cytotoxicity in human HepG2 cells assessed as effect on cell membrane; assay type: cell-based
[5] = molecular target: T1, Solute carrier organic anion transporter family member 1B1 (Homo sapiens, UniProt Q9Y6L6); experiment: Antagonist activity at OATP1B1 (unknown origin) by [35S]GTPgammaS binding assay; assay type: functional
T1 sequence (Q9Y6L6 whole entry): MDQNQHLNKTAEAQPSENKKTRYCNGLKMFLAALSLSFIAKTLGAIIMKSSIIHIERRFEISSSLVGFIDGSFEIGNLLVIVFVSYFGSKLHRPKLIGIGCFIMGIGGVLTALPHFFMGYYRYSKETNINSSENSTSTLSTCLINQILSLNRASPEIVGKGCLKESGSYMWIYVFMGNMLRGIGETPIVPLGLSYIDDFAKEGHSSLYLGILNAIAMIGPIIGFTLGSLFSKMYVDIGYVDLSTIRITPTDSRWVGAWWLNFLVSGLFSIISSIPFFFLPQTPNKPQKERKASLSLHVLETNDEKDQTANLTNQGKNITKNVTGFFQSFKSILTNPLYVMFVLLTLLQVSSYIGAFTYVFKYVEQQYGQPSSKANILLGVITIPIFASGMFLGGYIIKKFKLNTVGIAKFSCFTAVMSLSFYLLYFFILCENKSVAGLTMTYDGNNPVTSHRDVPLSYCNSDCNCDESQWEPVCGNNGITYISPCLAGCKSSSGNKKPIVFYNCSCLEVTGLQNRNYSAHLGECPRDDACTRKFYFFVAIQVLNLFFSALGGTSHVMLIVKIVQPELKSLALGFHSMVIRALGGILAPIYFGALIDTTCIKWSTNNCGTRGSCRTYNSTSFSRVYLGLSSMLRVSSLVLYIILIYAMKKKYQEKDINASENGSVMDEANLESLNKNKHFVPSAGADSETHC

[6] = molecular target: Acetylcholine receptor subunit alpha (Homo sapiens) (UniProt P02708); experiment: Antagonist activity at nAChR alpha1 (unknown origin) by [35S]GTPgammaS binding assay; assay type: functional
[7] = molecular target: T2, C-C chemokine receptor type 10 (Homo sapiens, UniProt P46092); experiment: Antagonist activity at CCR10 receptor (unknown origin) by [35S]GTPgammaS binding assay; assay type: functional
T2 sequence (P46092 whole entry): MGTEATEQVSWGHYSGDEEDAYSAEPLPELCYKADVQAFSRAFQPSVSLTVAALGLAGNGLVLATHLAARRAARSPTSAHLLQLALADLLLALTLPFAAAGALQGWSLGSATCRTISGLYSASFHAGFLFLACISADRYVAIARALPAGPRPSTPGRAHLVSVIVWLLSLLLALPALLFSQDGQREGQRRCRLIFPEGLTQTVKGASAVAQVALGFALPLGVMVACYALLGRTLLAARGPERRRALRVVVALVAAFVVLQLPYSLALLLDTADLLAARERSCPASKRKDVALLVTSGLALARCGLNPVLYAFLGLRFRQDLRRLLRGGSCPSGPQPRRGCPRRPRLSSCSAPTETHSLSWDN

[8] = molecular target: T3, C-X-C chemokine receptor type 1 (Homo sapiens, UniProt P25024); experiment: Antagonist activity at CXCR1 receptor (unknown origin) by [35S]GTPgammaS binding assay; assay type: functional
T3 sequence (P25024 whole entry): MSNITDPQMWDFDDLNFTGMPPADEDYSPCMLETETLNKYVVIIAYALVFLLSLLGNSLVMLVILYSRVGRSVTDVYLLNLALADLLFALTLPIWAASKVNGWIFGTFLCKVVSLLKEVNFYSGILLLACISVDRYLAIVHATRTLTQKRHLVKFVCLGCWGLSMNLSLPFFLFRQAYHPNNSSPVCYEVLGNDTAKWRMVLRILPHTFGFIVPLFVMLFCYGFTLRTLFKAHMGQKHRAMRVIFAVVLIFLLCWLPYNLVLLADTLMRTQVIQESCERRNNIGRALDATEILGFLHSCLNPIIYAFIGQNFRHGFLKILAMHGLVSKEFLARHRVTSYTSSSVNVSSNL

[9] = molecular target: C-C chemokine receptor type 2 (Homo sapiens, UniProt P41597); experiment: Antagonist activity at CCR2 receptor (unknown origin) by [35S]GTPgammaS binding assay; assay type: functional
[10] = Oral bioavailability in CD rat at 30 mg/kg administered as suspension; assay type: ADME, organism-based; settings: in vivo
[11] = Oral bioavailability in CD rat at 10 mg/kg administered as suspension; assay type: ADME, organism-based; settings: in vivo
[12] = Oral bioavailability in CD rat at 1 mg/kg administered as suspension; assay type: ADME, organism-based; settings: in vivo
Method in brief: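 Rats received an oral suspension of wet bead-milled material (particle size <1 μm), dosed at 1, 10 and 30 mg/kg.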

[13] = Kinetic solubility of the compound in PBS using DMSO at pH 7.4 by NMR analysis; assay type: physicochemical; settings: read-out: Kinetic_solubility
[14] = Kinetic solubility of the compound in PBS using MeOH at pH 7.4 by NMR analysis; assay type: physicochemical; settings: read-out: Kinetic_solubility
[15] = Equilibrium solubility of the compound in Britton-Robinson buffer at pH 7 after 24 hrs by HPLC analysis; assay type: physicochemical
Method in brief: (§1)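 Solid compound was equilibrated 24 h in Britton–Robinson buffer at the stated pH. Dissolved compound was quantified by HPLC.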

[16] = Equilibrium solubility of the compound in Britton-Robinson buffer at pH 2 after 24 hrs by HPLC analysis; assay type: physicochemical; method in brief: as §1
[17] = Equilibrium solubility of the compound in simulated gastric fluid at pH 1.6 after 24 hrs by HPLC analysis; assay type: physicochemical
Method in brief: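 Solid compound was equilibrated 24 h in the stated medium: water, SGF pH 1.6, FeSSIF pH 6.5, FaSSIF pH 6.5 or saline. Dissolved compound was quantified by HPLC.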

[18] = Kinetic solubility of the compound by chemiluminescent nitrogen detection assay; assay type: physicochemical; settings: read-out: Kinetic_solubility
[19] = molecular target: T4, C-C chemokine receptor type 4 (Homo sapiens, UniProt P51679); experiment: Antagonist activity at human recombinant CCR4 receptor expressed in CHO cell membranes by [35S]GTPgammaS binding assay; assay type: functional
T4 sequence (P51679 whole entry): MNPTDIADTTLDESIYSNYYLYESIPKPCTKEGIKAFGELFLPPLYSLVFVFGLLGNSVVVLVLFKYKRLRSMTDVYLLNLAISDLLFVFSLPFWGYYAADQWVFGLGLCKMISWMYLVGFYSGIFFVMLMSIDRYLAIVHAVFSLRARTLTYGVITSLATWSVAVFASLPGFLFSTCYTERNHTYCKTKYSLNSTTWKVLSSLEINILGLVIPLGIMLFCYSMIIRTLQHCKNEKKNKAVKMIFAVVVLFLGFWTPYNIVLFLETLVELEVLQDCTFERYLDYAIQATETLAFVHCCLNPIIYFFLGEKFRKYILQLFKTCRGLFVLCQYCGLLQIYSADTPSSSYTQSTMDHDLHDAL

[20] = in vivo; settings: beagle, dog, iv, 0.5 mg/kg
[21] = in vivo; settings: beagle, dog, iv, 0.5 mg/kg; remark: listed apart in the source

Sequence of C-C chemokine receptor type 2 (P41597 whole entry): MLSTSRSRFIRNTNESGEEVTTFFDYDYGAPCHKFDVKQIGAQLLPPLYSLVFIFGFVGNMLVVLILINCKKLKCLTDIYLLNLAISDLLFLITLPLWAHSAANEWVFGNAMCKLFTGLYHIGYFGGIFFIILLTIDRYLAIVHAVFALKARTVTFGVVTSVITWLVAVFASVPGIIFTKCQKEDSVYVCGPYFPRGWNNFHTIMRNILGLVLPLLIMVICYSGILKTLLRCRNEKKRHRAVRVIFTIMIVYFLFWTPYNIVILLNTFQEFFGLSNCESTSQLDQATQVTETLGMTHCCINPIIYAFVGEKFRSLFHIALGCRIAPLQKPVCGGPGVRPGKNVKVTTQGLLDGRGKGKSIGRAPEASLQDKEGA
Sequence of Acetylcholine receptor subunit alpha (Homo sapiens) (P02708 whole entry): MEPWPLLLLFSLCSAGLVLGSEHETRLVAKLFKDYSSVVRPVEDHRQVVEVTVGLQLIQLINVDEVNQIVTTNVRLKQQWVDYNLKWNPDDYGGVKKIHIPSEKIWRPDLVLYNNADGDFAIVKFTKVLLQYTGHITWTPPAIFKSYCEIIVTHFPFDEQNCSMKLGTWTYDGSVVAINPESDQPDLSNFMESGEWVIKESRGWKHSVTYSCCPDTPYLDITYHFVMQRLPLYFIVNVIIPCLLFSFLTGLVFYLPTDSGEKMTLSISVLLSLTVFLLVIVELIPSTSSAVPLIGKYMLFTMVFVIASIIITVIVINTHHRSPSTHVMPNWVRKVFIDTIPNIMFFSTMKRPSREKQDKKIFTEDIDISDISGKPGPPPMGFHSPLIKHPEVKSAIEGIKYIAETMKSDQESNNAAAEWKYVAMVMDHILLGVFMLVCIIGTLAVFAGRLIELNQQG

## COc1cccc2c1c(NS(=O)(=O)c1ccc(Cl)s1)nn2Cc1cccc(CNC(=O)C(C)(C)O)c1
[1]
  Activity: Non-toxic
[2]
  fraction unbound: ≤ 0.01
[3]
  Activity: Non-toxic
[4]
  Activity: Non-toxic
[5]
  IC50: 398 nM
[6]
  pXC50: 5.1
[7]
  IC50: > 10000 nM
[8]
  IC50: > 10000 nM
[9]
  IC50: > 10000 nM
[10]
  bioavailability: 101%
[11]
  bioavailability: 80%
[12]
  bioavailability: 53%
[13]
  solubility kinetic: 270 µg/mL (≈ 492 µM)
[14]
  solubility kinetic: > 270 µg/mL
[15]
  solubility thermodynamic at 24 h: 10 µg/mL (≈ 18.2 µM)
[16]
  solubility thermodynamic at 24 h: 3 µg/mL (≈ 5.46 µM)
[17]
  solubility thermodynamic at 24 h: 1 µg/mL (≈ 1.82 µM)
[18]
  solubility kinetic: ≥ 162 µg/mL
[19]
  IC50: 39.8 nM
[20]
  half-life: 2.6 h
[21]
  clearance: 9 mL/min/kg
